Laboratory results: ChEMBL document CHEMBL3297732, “Aryl-substituted aminobenzimidazoles targeting the hepatitis C virus internal ribosome entry site” (Bioorg Med Chem Lett, 2014)
The source made the active and inactive calls. The rule behind the calls is not given here.

Assays:
[1] = system: Internal ribosome entry site (IRES); experiment: Non-specific binding affinity to cyanine dye-labeled HCV IRES subdomain 2a RNA assessed as precipitation of dye labeled RNA at 50 to 100 uM by FRET assay in presence of Mg2+; conditions: Hepacivirus hominis
[2] = molecular target: Internal ribosome entry site (IRES); experiment: Binding affinity to cyanine dye-labeled HCV IRES subdomain 2a RNA by FRET assay in presence of Mg2+; parameters: species or system Hepacivirus hominis
Outline: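 Binding to IIa RNA measured by triplicate titration in a FRET assay that tracks ligand-induced conformational capture of the dye-labeled RNA. EC50 taken from a single-site dose-response fit to the titration data, with standard error from the triplicates.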

Activity [1]	EC50 [2]	SMILES
	95 µM	CN(C)CCCOc1ccc2c(c1)nc(N)n2-c1ccc(N(C)C)cc1
	100 µM	CN(C)c1cccc(-n2c(N)nc3ccc(Nc4ccncc4)cc32)c1
	210 µM	CC(=O)Nc1nc2cc(OCCCN(C)C)ccc2n1-c1ccccc1
	160 µM	CN(C)CCCn1c(N)nc2ccc(Nc3ccncc3)cc21
	100 µM	CC(=O)Nc1nc2cc(OCCN(C)C)ccc2n1-c1ccccc1
	120 µM	CN(C)CCCOc1ccc2nc(N)n(-c3cccc(N(C)C)c3)c2c1
Active		CN(C)CCCOc1ccc2c(c1)nc(NC(=O)c1ccccc1)n2-c1ccc(N(C)C)cc1
Active		CN(C)CCCOc1ccc2c(c1)nc(O)n2-c1ccccc1

The next lines start with the compound.

SMILES	Activity [1]	EC50 [2]
CN(C)CCOc1ccc2c(c1)nc(O)n2-c1ccccc1	Active	
CN(C)CCCOc1ccc2c(c1)nc(NC(=O)c1ccccc1)n2-c1ccccc1		> 500 µM
CN(C)CCOc1ccc2c(c1)nc(NC(=O)c1ccccc1)n2-c1ccccc1		> 500 µM
CN(C)CCCn1c(N)nc2cccc(-c3cccc(N(C)C)c3)c21		290 µM
CN(C)CCCn1c(N)nc2ccc(Nc3cccnc3)cc21		160 µM
CN(C)CCCOc1ccc2nc(O)n(-c3ccc(N(C)C)cc3)c2c1	Active	
CN(C)c1cccc(-n2c(N)nc3ccc(Nc4cccnc4)cc32)c1		74 µM
